# In PMC9401589 (Chembiochem, 2022):
# “Also recorded” adds a separate entry of the source. Where two headings read alike, the source gives them in different places.
# Key:
# A. thaliana seedlings = experiment: Seedling growth of A. thaliana; assay type: in vivo, Arabidopsis thaliana; conditions: 7 days after germination, compared to control
# Summary of the method: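 A. thaliana seedlings were grown with or without test compound and scored 7 days after germination for seedling morphology and root length (n≥18 seedlings). Each treatment was compared with the control by unpaired t-test.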
# [1] = system: DAHP accumulation in A. variabilis cells; experiment: DAHP accumulation in treated A. variabilis cells; assay type: cell-based, Anabaena variabilis; conditions: 250 μM, after 5 h of cultivation
# Summary of the method: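 Anabaena variabilis cells were cultivated for 5 h with 250 μM test compound, alongside untreated control cells. Treated cells were then examined for intracellular DAHP accumulation as an in vivo sign of DHQS inhibition in the shikimate pathway.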
# [2] = system: Anabaena variabilis ATCC 29413; experiment: Bioactivity assay: growth of A. variabilis in presence of compound; assay type: cell-based; conditions: for growth inhibition / bioactivity towards A. variabilis: 4 days of cultivation; for cell density (chlorophyll a content) compared to control: 250 μM, four-day cultivation; for concentration at which an effect on growth was visible: after 4 days of cultivation, tested 5-250 µM
# Summary of the method: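 A. variabilis cultured in suspension with test compound at 250 μM for four days. Chlorophyll a content was then measured as the indicator of cell density and compared with untreated control cultures. Cultures were also inspected visually for growth.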
# A. variabilis = experiment: Uptake assay: decrease of compound in supernatant of A. variabilis cultures; assay type: cell-based, Anabaena variabilis; conditions: 250 μM applied; for change of compound amount in supernatant: over 48 h
# [3] = target: T1, dehydroquinate synthase of Arabidopsis thaliana (AtDHQS) (Arabidopsis thaliana, UniProt Q8VYV7); experiment: DHQS activity assay; assay type: biochemical
# T1 sequence (Q8VYV7 59-442): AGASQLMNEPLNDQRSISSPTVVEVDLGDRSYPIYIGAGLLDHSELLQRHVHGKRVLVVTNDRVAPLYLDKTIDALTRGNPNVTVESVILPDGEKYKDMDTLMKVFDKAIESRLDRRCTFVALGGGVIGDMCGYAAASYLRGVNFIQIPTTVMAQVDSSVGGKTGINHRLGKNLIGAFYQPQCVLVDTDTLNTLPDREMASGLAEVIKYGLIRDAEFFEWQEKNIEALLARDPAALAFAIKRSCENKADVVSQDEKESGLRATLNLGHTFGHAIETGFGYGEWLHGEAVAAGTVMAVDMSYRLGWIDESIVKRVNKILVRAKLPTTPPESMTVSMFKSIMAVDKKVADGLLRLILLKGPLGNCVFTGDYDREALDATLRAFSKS
# [4] = target: T2, DHQS from A. variabilis (AvDHQS) (Trichormus variabilis, UniProt Q3M4V2); experiment: DHQS activity assay with A. variabilis enzyme; assay type: biochemical, Anabaena variabilis
# T2 sequence (Q3M4V2 1-363): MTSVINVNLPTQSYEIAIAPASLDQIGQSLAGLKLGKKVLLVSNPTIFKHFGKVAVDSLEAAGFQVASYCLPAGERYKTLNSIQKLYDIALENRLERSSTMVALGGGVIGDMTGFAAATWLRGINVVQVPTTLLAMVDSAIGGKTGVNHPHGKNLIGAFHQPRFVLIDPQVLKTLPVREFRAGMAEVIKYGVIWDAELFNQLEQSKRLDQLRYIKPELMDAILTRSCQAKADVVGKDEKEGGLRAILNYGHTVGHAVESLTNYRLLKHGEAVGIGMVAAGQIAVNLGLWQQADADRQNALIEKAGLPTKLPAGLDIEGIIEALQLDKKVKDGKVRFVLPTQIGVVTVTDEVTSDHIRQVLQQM
# fish = fish ref 2, 4; cited from earlier work
# [5] = Quantification of compound in plant material via GC-MS; assay type: in vivo, Arabidopsis thaliana
SMILES,effect on seedling growth / root length (A. thaliana seedlings),DAHP accumulation [1],growth inhibition / bioactivity towards A. variabilis [2],change of compound amount in supernatant (A. variabilis),cell density (chlorophyll a content) compared to control [2],concentration at which an effect on growth was visible [2] [µM],also measured
C[C@@H]1O[C@](O)(CO)[C@@H](O)[C@H](O)[C@H]1O [7dGh (5)],no statistical significant differences,only very small amounts; also recorded: neither DAHP accumulation,nor inhibitory impact on cell growth,slight decrease; also recorded: small decrease,–,–,"relative activity in relation to 7dSh (1) (ratio of IC50 values) ([3]; IC50 7dSh : IC50 derivative, same enzyme series): ≈ 0.3"
"C[C@@H](O)[C@@H](O)[C@@H](O)[C@H](O)C(=O)CO [7dSh (1), 7‐deoxy‐sedoheptulose]",significantly affected the growth and morphology,significantly higher amounts,–,–,significantly reduced,5,"IC50 [4]: 23.3 µM; cytotoxic effects (fish): little; amount of initially applied substance detected in the supernatant (A. variabilis; after 48 h, ESI-MS): about 50%; IC50 ([3]; IC50, AtDHQS, series [b] enzyme preparation): 85.5 µM; IC50 ([3]; IC50-value against isolated AtDHQS enzyme, range over both enzyme preparations): 85.5 to 144 µM; IC50 ([3]; IC50 of AtDHQS, approximate, as printed in discussion): ~100 µM"
"C[C@@H](O)[C@H](F)[C@@H](O)[C@H](O)C(=O)CO [5,7dd5FIh (3)]",no statistical significant differences,only very small amounts; also recorded: neither result in DAHP accumulation,nor in growth inhibition,depletion,–,–,–
"O=C(CO)[C@@H](O)[C@H](O)[C@H](O)[C@H](O)CO [Sedoheptulose, reference compound]",–,–,–,–,–,–,"inhibitory effect on AtDHQS [3]: no inhibitory effect; IC50 ([3]; AtDHQS, series [a] enzyme preparation, 2.5 µM substrate, 2 nM enzyme, 29 °C): > 1000 µM"
O=C(CO)[C@@H](O)[C@H](O)[C@H](O)[C@H](O)CF [7d7FSh (2)],significantly affected the growth and morphology; also recorded: inhibited growth,significantly higher amounts; also recorded: significantly elevated compared to 7dSh (1),inhibited growth,best among all tested compounds,significantly reduced,100,medium concentration leading to saturation of intracellular accumulation ([5]; 7 d old seedlings): 130 µM; accumulation / import into Arabidopsis seedlings ([5]; seedlings germinated on media with 7d7FSh (130 or 260 µM)): comparable range to 7dSh (1); initially applied compound retrieved in the supernatant (A. variabilis; after 24 h): none; IC50 [3]: 200 µM
